# Bioassay records: PubChem BioAssay, several laboratories
# Autophagy HCS: autophagy modulators in MEF cells, primary screen, imaging, high-content, MEF GFP-LC3; hit rate 0.98% among 190,000; calls only at 10 µM (by protocol); MEF GFP-LC3 puncta imaging; test concentration mostly 10 µM; AID 463193, 2010;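 active means percentage of spot-positive cells more than 3 SD above its plate mean, without a fluorescence outlier flag or 80% toxicity; inconclusive means no clear call, values can overlap the other calls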;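 further: spot-positive cell cutoff set from DMSO-treated cells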
# DTT redox prof: compounds producing H2O2 with reducing agent – biochemical, NIH compound library profiling, artefact control for MLSCN library redox annotation, primary screen. activation, % at 10 µM. AID 878, 2007. hit rate 0.03% among 200,000. DTT-dependent redox cycling H2O2, phenol red/HRP absorbance; 100% = 100 µM peroxide control, 0% = buffer;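 active means activation of at least 50% relative to the plate's high and low controls in the primary single-dose screen; inactive means activation below 50%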;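 further: compound incubated with DTT at 0.8 mM final as the reducing agent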
# ROMK mod: ROMK potassium channel modulators, primary screen, cell-based, thallium flux, MLSMR library; ATP-sensitive inward rectifier potassium channel 1 (Homo sapiens), P48048; Tet-inducible ROMK, thallium flux fluorescence; actives lie on both sides; B-score at 10 µM; hit rate 2% among 130,000; AID 1918, 2009;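 active means signal ratio slope over the read window, or its plate-corrected B-score, at least 3 SD from the plate mean, either direction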;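 further: B-score of the F/F0 ratio slope over 7 to 12 s after thallium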
# Target sequence (P48048 whole entry, looked up): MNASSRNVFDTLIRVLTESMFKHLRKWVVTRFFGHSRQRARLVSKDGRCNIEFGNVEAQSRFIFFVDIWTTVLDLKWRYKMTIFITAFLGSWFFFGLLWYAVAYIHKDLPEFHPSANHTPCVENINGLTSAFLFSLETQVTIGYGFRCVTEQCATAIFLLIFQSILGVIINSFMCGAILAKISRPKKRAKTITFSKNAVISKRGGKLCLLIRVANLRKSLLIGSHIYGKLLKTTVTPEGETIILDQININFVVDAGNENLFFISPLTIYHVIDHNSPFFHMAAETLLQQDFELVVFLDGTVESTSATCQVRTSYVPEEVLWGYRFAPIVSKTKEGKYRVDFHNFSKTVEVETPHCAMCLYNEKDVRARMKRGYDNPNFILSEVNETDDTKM
# Dynein transport: inhibitors of GR-EGFP nuclear translocation, primary screen, dynein cargo transport inhibitor project, imaging, high-content, 3617.4 mouse cells | test concentration mostly 20 µM; stimulated with dexamethasone, 1 µM; active compounds read low | z-score, hits read low | hit rate 0.47% among 220,000 | AID 1381, 2008;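 active means plate z-score of nuclear minus cytoplasmic receptor signal below a set negative limit, without overly bright fluorescence or cell loss, cut at about -3.5 in these data, passing the limit was not always enough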;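 further: z-score of nuclear minus cytoplasmic ring GR-EGFP intensity difference per well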
#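 Buffer or medium: tet-free medium with charcoal-stripped serum / Also added: dexamethasone agonist, 1.0 µM final, for 30 min / Timing: induction 48 h, compound 1 h, agonist 30 min / Measured by: high-content fluorescence imaging after fixation / Read-out: nuclear-to-cytoplasmic GR-EGFP distribution per well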
# KCC2 mod: KCC2 cotransporter modulators, thallium flux, primary screen, cell-based, HEK293 KCC2, FluoZin-2 fluorescence, MLSMR. AID 1456, 2008. hit rate 2.2% among 190,000. B-score of Tl+ flux slope (higher = more flux/activation; lower = inhibition) at 10 µM. Solute carrier family 12 member 5 (Homo sapiens), Q9H2X9. KCC2 cells, thallium flux FluoZin-2 fluorescence;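 active means thallium flux slope and its plate-corrected score both differing from the plate sample mean at a set confidence after two filtering rounds, in either direction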;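 further: slope of fluorescence scaled to starting intensity during 10 to 20 s after thallium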
# KCC2 secondary: KCC2 modulators in sodium-free buffer, confirmation, cell-based, HEK293 KCC2, thallium flux, secondary assay | shares compounds with KCC2 mod | normalised thallium flux (F/F0 slope) at 10 µM | hit rate 15% among 3,700 | FluoZin2 fluorescence; active compounds read high;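 active means thallium flux slope above the same plate's solvent-only control mean plus 3 SD; inconclusive means the two replicate wells disagree; inactive means no significant difference from solvent-only control wells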
# KCC2 bumet counter: thallium flux persisting under bumetanide in KCC2 cells, confirmation, counter-screen for KCC2 modulator project, cell-based, HEK293 KCC2, FluoZin2, secondary assay 3; hit rate 49% among 3,700; HEK293-KCC2 + bumetanide/ouabain; active compounds read high; AID 1714, 2009; normalized thallium flux at 10 µM; shares compounds with KCC2 mod;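 active means thallium entry rate above the same plate's blocked-transporter control wells by more than 3 SD; inconclusive means the two repeat wells disagree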;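 further: raw slope of fluorescence over initial fluorescence between 10 and 20 s after thallium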
# KCC2 sec2: KCC2 modulators without ouabain present, confirmation, cell-based, HEK293 KCC2, thallium flux, FluoZin2, secondary assay 2; shares compounds with KCC2 mod; thallium flux FluoZin2 fluorescence; actives lie on both sides; F/F0 rise rate, 10–20 s post-thallium; normalized thallium flux at 10 µM; hit rate 23% among 3,700;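 active means thallium flux slope more than 3 SD above or below the plate's solvent-only control mean, mostly below; inconclusive means the two repeat wells disagreed; inactive means no significant shift from solvent-only controls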;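 further: raw slope with 0.1% DMSO as baseline and bumetanide as block control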
# HEK293 Tl flux: thallium flux modulation in parental HEK cells, confirmation, counter-screen for KCC2 modulator project, cell-based, counterscreen 1. shares compounds with KCC2 mod. HEK293 parental cells, thallium flux FluoZin2, ouabain; baseline-ratio fluorescence slope, 10–20 s after thallium. thallium flux rate (normalised fluorescence) at 10 µM. hit rate 46% among 3,700. AID 1716, 2009;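 active means thallium flux rate significantly above the same plate's solvent-only control wells, beyond their mean plus 3 SD; inconclusive means the two replicate wells gave conflicting results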
# KCC2 retest ouab: KCC2 inhibitors and activators, ouabain retest, confirmation, HEK-KCC2 cells; shares compounds with KCC2 mod; HEK293-KCC2, thallium flux FluoZin2 fluorescence; bidirectional: low = inhibitor, high = activator; raw Tl+ flux slope (below DMSO = inhibition, above = activation) at 10 µM; hit rate 48% among 3,700; AID 1717, 2009;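 active means thallium flux slope beyond 3 SD from same-plate DMSO control mean in most replicates, usually higher, sometimes lower; inconclusive means repeat tests gave conflicting results; inactive means no significant difference from controls in most replicates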;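 further: slope of initial-normalized fluorescence between seconds 10 and 20 after thallium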
# HEK counter2: native HEK Tl+ uptake effects, second counter-screen – HEK cells, counterscreen 2, counter-screen for KCC2 modulator project, confirmation; shares compounds with KCC2 mod; HEK293 parental, thallium flux FluoZin-2 fluorescence slope; thallium flux slope at 10 µM; hit rate 33% among 3,700; AID 1718, 2009;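 active means thallium flux slope above the same plate's solvent-control mean plus 3 SD in both duplicate wells; inconclusive means duplicate wells that disagreed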;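 further: run without ouabain in cells lacking the KCC2 cotransporter; slope of fluorescence scaled to its starting value between 10 and 20 s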
# Starred values were filed as active, the others as inactive; i = inactive; ? = inconclusive; . = no result shown. Rows were chosen to be rich in hits. Some 4.1% of all compounds tested hit in one or more screens of this group.
SMILES,Autophagy HCS,DTT redox prof,ROMK mod,Dynein transport,KCC2 mod,KCC2 secondary,KCC2 bumet counter,KCC2 sec2,HEK293 Tl flux,KCC2 retest ouab,HEK counter2
O=C(N/N=C\c1ccc(Cl)s1)C1COc2ccccc2O1 (stereo unspecified),.,.,0.29,-0.27,12*,0.0094,0.011*,0.035,?,?,0.013
S=c1[nH]nc(COc2cccc(Cl)c2)n1Cc1ccccc1,i,0,-0.32,0.16,20*,0.01,0.028*,0.034,0.015*,?,0.012*
Cc1ccc(S(=O)(=O)Oc2ccccc2/C=C2\SC(=O)NC2=O)cc1,i,-1,-0.28,-0.93,-6*,?,0.004,0.024*,0.0066*,0.015*,0.01
CCn1c(N2CCC(Cc3ccccc3)CC2)nc2c1c(=O)[nH]c(=O)n2C,i,-2,.,-0.68,-3.1*,0.0078,0.0046,0.032,0.0061*,0.016*,0.011
Cc1ccc(-n2[nH]c(C)c(/C=N/c3cccc(C)n3)c2=O)cc1,.,.,-0.56,-0.028,4.9*,0.0075,0.013*,0.032,0.013*,?,0.011
COc1cccc(CC(=S)N2CCOCC2)c1,i,0,.,0.69,0.44,.,.,.,.,.,.
O=C(O)CCCN1C(=O)/C(=C/c2ccncc2)SC1=S,.,.,-2.1,-0.31,-2.2,.,.,.,.,.,.
CC1CC(=O)NN1C(=O)c1ccccc1 (stereo unspecified),.,.,0.39,-0.052,-0.016,.,.,.,.,.,.
CC(C)N1CCC(N2CCN(Cc3ccc(-c4ccccc4Cl)o3)CC2CCO)CC1 (stereo unspecified),i,-2,.,1,1.8,.,.,.,.,.,.
Cn1ncc(Br)c1NC(=O)CSc1ccc(Cl)cc1,.,.,-1.2,0.66,-1.3,.,.,.,.,.,.
CCN1CCCc2cc(CN(CCN3CCOCC3)C(=S)Nc3cccc(Cl)c3)ccc21,i,0,-0.7,0.66,-0.36,.,.,.,.,.,.
CCCCC(=O)Nc1ccc(NC(=S)NC(=O)c2ccco2)cc1OC,.,.,.,-0.31,13*,0.022*,0.047*,?,0.02*,0.026*,0.022*
CCC(CC)NC(=O)CON=C1c2ccccc2-c2ccccc21,i,0,.,0.086,0.13,.,.,.,.,.,.
O=C(NC1CCCC1)C(c1ccncc1)N(Cc1ccco1)C(=O)c1ccc(-c2ccccc2)[nH]1 (stereo unspecified),i,0,0.25,-1.2,-3.3*,0.0071,?,0.024*,0.0074,?,0.011
COC(C[C@@H]1O[C@@H]1[C@H](O)[C@H](C)OCc1ccccc1)OC,.,.,.,-0.47,.,0.015,0.004,0.03,0.0073,0.016,0.011
O=C(CSc1nc(-c2ccccc2)nc2ccccc12)Nc1cccc(C(=O)O)c1,i,0,2.2,0.23,7.4*,0.0063,0.014*,0.034,0.015*,0.025*,0.017*
O=C(COc1ccccc1)Nc1nnc(-c2ccc(Cl)s2)o1,i,-1,.,1.5,.,0.014*,0.022*,0.031,0.012*,0.025,0.012*
O=C(Nc1ccccc1-c1nnn(CC(=O)N2CCc3ccccc3C2)n1)C1CCC1,i,0,-0.085,-0.28,.,.,.,.,.,.,.
COc1ccccc1Nc1nnc(SCC(=O)Nc2nc(-c3ccc(F)cc3)cs2)s1,i,0,0.65,0.056,-1.5,.,.,.,.,.,.
COc1ccc(-c2cc(C(F)(F)F)n3ncc(C(=O)N(C)Cc4ccccc4)c3n2)cc1,i,0,-2.3,0.56,-0.79,.,.,.,.,.,.
O=C(CNC(=O)/C(=C/c1ccccc1)NC(=O)c1ccc(Br)cc1)OCc1ccccc1,i,0,.,1,-6.9*,0.0078,0.0057,0.022*,0.0064,0.011*,0.009
CC1OC(O[C@H]2CC[C@]3(C)C4C=C[C@]56OC[C@@]7(CC[C@@H](C)[C@H](C)C75)[C@H](O)C[C@@]6(C)[C@]4(C)CC[C@H]3C2(C)C)C(OC2OC(CO)C(O)C(O)C2OC2OCC(O)C(O)C2O)C(O)C1O (stereo partly specified),.,.,.,-2.3,39*,0.013*,0.046*,0.032,0.0085,?,0.01
O=C(NCc1ccncc1)C(=O)Nc1nc(C23CC4CC(CC(C4)C2)C3)cs1,i,0,.,-0.6,0.24,.,.,.,.,.,.
Cc1ccc(/C=C2\SC(=S)N(c3c(C)n(C)n(-c4ccccc4)c3=O)C2=O)cc1,i,-4,-0.28,-0.48,-3.9*,0.011,?,0.025*,0.0043,0.014*,0.012
O=C(CNC1CCN(Cc2ccccc2)CC1)Nc1ccc(S(=O)(=O)N2CCCCC2)cc1,.,.,.,0.23,0.78,.,.,.,.,.,.
CC(C)P(=O)(c1cccc(C(=O)O)c1)C(C)C,i,0,0.52,-1,-0.19,.,.,.,.,.,.
O=C(COc1cccc2cccnc12)Nc1ccccc1N1CCOCC1,i,-1,-0.13,-0.46,-5.6*,?,0.0041,0.029,0.005*,0.014,?
CCCC(=O)N1CCN(Cc2ccc3c(c2)OCO3)CC1,i,0,0.45,-0.25,0.9,.,.,.,.,.,.
O=C(C[n+]1cccc(CNC(=O)c2ccc(OC(F)F)cc2)c1)Nc1ccccc1Cl,i,0,.,-0.86,0.013,.,.,.,.,.,.
